These results are taken from ChEMBL document CHEMBL3585325, “Discovery of (1R,2S)-2-{[(2,4-Dimethylpyrimidin-5-yl)oxy]methyl}-2-(3-fluorophenyl)-N-(5-fluoropyridin-2-yl)cyclopropanecarboxamide (E2006): A Potent and Efficacious Oral Orexin Receptor Antagonist” (J Med Chem, 2015).

For data set [1], the target named is T1, Orexin/Hypocretin receptor type 1 (Homo sapiens, UniProt O43613).
T1 sequence (O43613 whole entry): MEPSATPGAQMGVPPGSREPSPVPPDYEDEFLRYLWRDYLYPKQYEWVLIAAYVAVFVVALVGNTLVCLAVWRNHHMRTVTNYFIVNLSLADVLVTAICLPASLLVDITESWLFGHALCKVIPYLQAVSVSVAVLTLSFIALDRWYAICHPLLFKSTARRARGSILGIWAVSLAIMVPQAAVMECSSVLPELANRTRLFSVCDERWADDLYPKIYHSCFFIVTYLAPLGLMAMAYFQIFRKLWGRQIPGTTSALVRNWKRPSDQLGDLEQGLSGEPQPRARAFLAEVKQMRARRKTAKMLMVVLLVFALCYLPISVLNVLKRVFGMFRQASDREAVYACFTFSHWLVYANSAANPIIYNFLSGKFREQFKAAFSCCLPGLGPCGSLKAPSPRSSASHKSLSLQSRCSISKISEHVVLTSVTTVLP
The data set is described as follows: Binding affinity to human OX1R expressed in HEK-293 cells assessed as inhibition of orexin A-induced calcium accumulation by FLIPR assay. Type of data set: cell-based, HEK293. The essentials: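 HEK-293 cells expressing human OX1R, seeded at 16000 cells/well and grown overnight at 37 °C, then loaded with Calcium 4 dye in HEPES buffer with 0.1% BSA (1 h at 37 °C, 15 min at RT). Compound was equilibrated 30 min at RT before orexin-A was added. Fluorescence read at ex 480/em 540 nm on FDSS6000; response taken as peak/baseline ratio. Orexin-A EC50 was determined in each experiment.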

A further data set has as its target Cytochrome P450 2C9 (Homo sapiens, UniProt P11712). The data set is described as follows: Inhibition of CYP2C9 in human liver microsomes using tolbutamide as susbtrate incubated for 30 mins prior to substrate addition for 10 mins by LC-MS/MS analysis. Format: ADME.
Data set [2] in a line: Plasma clearance in C57BL/6NCrlCrlj mouse at 1 mg/kg, iv by LC-MS/MS analysis. Format: ADME, organism-based. The essentials:
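Male C57BL/6NCrlCrlj mice dosed intravenously at 1 mg/kg in 10% DMSO in water. Blood was taken from the tail vein at set time points and spun to plasma. Concentrations were measured by LC-MS/MS (MRM, positive mode) against a 1/x²-weighted standard curve with internal standard. Parameters came from noncompartmental analysis.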

Data set [3] is described as follows: AUC (0 to infinity) in C57BL/6NCrlCrlj mouse at 30 mg/kg, po by LC-MS/MS analysis. On the set-up: dose 30 mg/kg, time infinity, route oral. Type of data set: ADME, organism-based. The note with it: in vivo.

pIC50, pKi: −log10 of the molar value.

Cytochrome P450 2C9, sequence (P11712 whole entry): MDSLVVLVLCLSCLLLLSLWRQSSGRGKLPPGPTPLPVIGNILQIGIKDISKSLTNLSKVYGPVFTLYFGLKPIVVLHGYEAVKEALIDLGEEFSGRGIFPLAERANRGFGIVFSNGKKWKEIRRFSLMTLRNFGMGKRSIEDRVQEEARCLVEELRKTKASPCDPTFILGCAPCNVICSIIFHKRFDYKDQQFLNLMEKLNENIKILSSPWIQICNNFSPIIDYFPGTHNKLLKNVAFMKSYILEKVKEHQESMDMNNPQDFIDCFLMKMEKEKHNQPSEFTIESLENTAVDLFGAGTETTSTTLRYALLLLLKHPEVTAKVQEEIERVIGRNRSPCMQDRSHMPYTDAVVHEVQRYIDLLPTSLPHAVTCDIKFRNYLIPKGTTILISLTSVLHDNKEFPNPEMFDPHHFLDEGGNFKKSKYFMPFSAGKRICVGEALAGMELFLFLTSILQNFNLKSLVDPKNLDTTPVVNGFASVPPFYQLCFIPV

With `Cc1ncc(OC[C@@]2(c3cccc(F)c3)C[C@H]2C(=O)Nc2ccc(F)cn2)c(C)n1` [LEMBOREXANT], the pKi in data set [1] was 8.24. The compound also showed a pIC50 against Cytochrome P450 2C9 of less than 4.70. The same compound gave a clearance in data set [2] of 17.7 mL/min/kg. The compound further yielded an AUC(0-inf) in data set [3] of 4130 ng·h/mL.

As usually defined, the pKi is the negative decadic logarithm of the Ki, by convention in mol/L. Broadly, the pIC50 is the IC50 on a negative log10 scale, so that one unit is a factor of ten. The clearance is the volume of plasma or blood freed of the substance per unit of time. High values mean efficient removal, low ones inefficient removal. One may read the AUC(0-inf) as total exposure, with the tail of the curve extrapolated. Read a high AUC(0-inf) as more exposure.
